Screens as filed in PubChem.
KCNQ1 act: human KCNQ1 channel potentiation or activation; CHO-K1 KCNQ1, thallium flux FluxOR fluorescence; active compounds read high; P51787; actives 0.35% (n = 310,000); B-score at 10 µM;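 active = fluorescence ratio B-score, a plate-corrected score, at least three library SD, with initial intensity B-score within 5 SD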
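Assay system: CHO-K1 cells stably expressing KCNQ1; Medium: assay buffer with matched DMSO; Also added: K+/Tl+ depolarizing stimulus; Dosing: single dose; Timing: dye 90 min, compound 20 min, room temperature; Measured by: kinetic FluxOR thallium fluorescence, 10-s 1-Hz baseline, 110-s post-stimulus read; Read-out: peak-minus-minimum fluorescence over initial fluorescence, negative-control normalized, B-scored.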
KCNK9 inh: inhibitors of human KCNK9 two-pore domain potassium channel; HEK293 KCNK9, FluxOR thallium flux fluorescence; active compounds read low; actives 1.2% (n = 310,000); B-score at 10 µM; Q9NPC2;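 active = ratio B-score over 3 SD below the library mean, with starting fluorescence within 5 SD of its mean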;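 also: negative B-score means less thallium flux so channel inhibition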
Kir21 block: blocks the mouse Kir2.1 inward-rectifier potassium channel; actives 0.85% (n = 310,000); P35561; HEK293-Kir2.1, FluxOR thallium flux fluorescence; active compounds read low; B-score at 10 µM;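 active = fluorescence ratio B-score at or below minus 3 SD of library scores, with starting-brightness B-score within 2 SD, cut at about -4.2 in these data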;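 also: channel flux triggered by added potassium and thallium sulfate stimulus; B-score of peak minus minimum fluorescence over baseline after thallium stimulus; more negative B-score means stronger Kir2.1 block with less thallium influx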
Target sequence (P35561 whole entry, looked up): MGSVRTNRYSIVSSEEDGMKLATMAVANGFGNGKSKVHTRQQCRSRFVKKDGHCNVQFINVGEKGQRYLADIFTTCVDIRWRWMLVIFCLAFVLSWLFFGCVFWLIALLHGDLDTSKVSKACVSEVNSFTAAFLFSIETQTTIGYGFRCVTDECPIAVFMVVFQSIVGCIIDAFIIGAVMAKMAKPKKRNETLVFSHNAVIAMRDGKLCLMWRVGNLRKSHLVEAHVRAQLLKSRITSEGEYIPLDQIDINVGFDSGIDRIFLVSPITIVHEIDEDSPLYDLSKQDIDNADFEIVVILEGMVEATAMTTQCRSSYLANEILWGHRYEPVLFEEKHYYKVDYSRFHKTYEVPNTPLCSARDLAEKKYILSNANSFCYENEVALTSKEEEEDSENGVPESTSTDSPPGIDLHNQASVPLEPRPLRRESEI
hERG rescue: shields human hERG channel from block by proarrhythmic agents; Q12809; CHO-hERG, FluxOR thallium flux, dofetilide IC70 present; activation (rescue from dofetilide block), less the hit threshold, % at 10 µM; actives 0.51% (n = 310,000); AID 1511;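 active = activation above the mean of controls blocked by dofetilide plus 5 SD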;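 also: thallium influx through hERG after potassium depolarization seen as dye fluorescence rise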
KCNQ1 block: inhibitors of human KCNQ1 potassium channel; P51787; CHO-K1 KCNQ1, FluxOR thallium flux fluorescence; active compounds read high; B-score at 10 µM; actives 1.3% (n = 310,000);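 active = compounds whose thallium flux B-score, printed positive for inhibition, exceeds three library SD while starting fluorescence stays within three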;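 also: channel opened by potassium depolarization with thallium stimulus after 20 min compound exposure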
KCNK3 block: human KCNK3 channel inhibition, primary screen; O14649; CHO-KCNK3 thallium flux, FluxOR fluorescence; active compounds read low; B-score at 10 µM; actives 0.84% (n = 340,000);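 active = B-score under library mean minus 4 SD, starting fluorescence ratio at most library mean plus 5 SD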;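 also: more negative B-score means stronger inhibition of thallium flux through KCNK3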
KCNK9 inh conf: human KCNK9 inhibitor confirmation. shares compounds with KCNK9 inh. HEK293 KCNK9 cells, FluxOR thallium flux fluorescence. inhibition, % at 10 µM. actives 43% (n = 4,900);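 active = thallium signal inhibited by more than 5 SD of the compound-free buffer control wells, on both duplicate plates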
Kir21 sel: mouse Kir2.1 off-target activity of KCNK9 modulators; actives 4% (n = 4,900); Kir2.1 cells, FluxOR thallium flux fluorescence; inhibition, % at 10 µM; shares compounds with KCNK9 inh; AID 492993;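 active = thallium signal drop more than 5 SD beyond the mean of the no-compound control wells, seen in both duplicate plates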;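 also: signal is fluorescence rise after thallium addition divided by baseline fluorescence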
KCNK9 uninduced: second counter-screen for KCNK9 modulators: effect in non-induced cells | shares compounds with KCNK9 inh | non-induced KCNK9-HEK293, FluxOR thallium flux | inhibition, % at 10 µM | actives 40% (n = 4,900) | AID 492997;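 active = thallium signal drop beyond 5 SD of the untreated control mean, on both duplicate plates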
Each line names hits and unclear results; the compound was inactive in the other large screens (follow-up assays come after a bar, where shown). In the library only some 3.7% were active in any assay of this set; here they are far more common.

COc1ccc(C)cc1NC(=O)CCc1ccc(S(=O)(=O)N2CCOCC2)cc1	none (no result: KCNQ1 act, KCNK9 inh, Kir21 block, hERG rescue, KCNQ1 block)
CCOc1ccc2nc(N3C(=O)/C(=C/c4ccccc4)NC3=S)sc2c1	KCNQ1 act 134, hERG rescue 45 | KCNK9 inh conf inactive | Kir21 sel inactive | KCNK9 uninduced inactive
CCCCn1c(N)c(N(C)C(=O)c2ccc(OCC3CCCO3)cc2)c(=O)[nH]c1=O (centres undefined)	none (no result: KCNQ1 act, KCNK9 inh, Kir21 block, hERG rescue, KCNQ1 block)
CCCCN(C(=O)Cc1ccc(S(=O)(=O)N2CCOCC2)s1)c1ccccc1	none | KCNK9 inh conf inactive | Kir21 sel inactive | KCNK9 uninduced inactive
CC(C)c1ccc(/C=C/C(=O)NCCCc2ccccc2)cc1	KCNQ1 block 6 | KCNK9 inh conf inactive | Kir21 sel inactive | KCNK9 uninduced inactive
CCOCCOC(=O)Cn1cnc2scc(-c3ccc(C)cc3)c2c1=O	none | KCNK9 inh conf inactive | Kir21 sel inactive | KCNK9 uninduced inactive
CC1CN(c2nc3ccccc3cc2-c2ccccc2)CC(C)O1 (centres undefined)	none | KCNK9 inh conf inactive | Kir21 sel inactive | KCNK9 uninduced inactive
c1ccc2c(c1)ncn2CCCOc1ccc2c(c1)CCC2	none | KCNK9 inh conf inactive | Kir21 sel inactive | KCNK9 uninduced inactive
CCCCNC(=O)c1c(CSc2ccc(Cl)cc2)noc1C(=O)NCc1ccccc1	none | KCNK9 inh conf inactive | Kir21 sel inactive | KCNK9 uninduced inactive
Cc1ccc(CSc2nc3ccsc3c(=O)n2Cc2ccccn2)cc1	KCNK9 inh -14 | KCNK9 inh conf 79.0% | Kir21 sel inactive | KCNK9 uninduced 44.0%
CCOC(=O)c1nc(Nc2cc(Cl)ccc2OC)c2ccccc2n1	KCNK9 inh -13.1 | KCNK9 inh conf 46.5% | Kir21 sel inactive | KCNK9 uninduced inactive
COc1cc(/C=C/C(=O)Nc2cccc(S(=O)(=O)NC3=NCCCCC3)c2)ccc1OCC#N	none
Cc1nc(-c2cccc(S(=O)(=O)N3CCCCCC3)c2)cs1	none | KCNK9 inh conf inactive | Kir21 sel inactive | KCNK9 uninduced inactive
COc1ccc(C(=O)CSc2nc(N)nc(SC)c2C#N)cc1	none
O=C(N/C(=C/c1ccc([N+](=O)[O-])cc1)C(=O)N1CCOCC1)c1ccco1	none
COc1cc2nc(CN3CCOCC3)n(CC(=O)NCC(F)(F)F)c(=O)c2cc1OC	none
CCOc1ccccc1CNC(=O)C1CCN(c2nnc(C)c3c(C)n(-c4ccc(C)cc4)nc23)CC1	none
O=C(Nc1ccc2c(c1)OCO2)c1ccc(Br)c(S(=O)(=O)N2CCCC2)c1	KCNK9 inh -8.7 | KCNK9 inh conf inactive | Kir21 sel inactive | KCNK9 uninduced inactive
CC(C)NC(=O)c1c(CSc2ccc(Cl)cc2)noc1C(=O)NCc1ccccc1	none | KCNK9 inh conf inactive | Kir21 sel inactive | KCNK9 uninduced inactive
Cc1ccc(C)c(OCC(O)CN2CCC(CN3C(=O)c4cccc5cccc(c45)C3=O)CC2)c1 (centres undefined)	none | KCNK9 inh conf inactive | Kir21 sel inactive | KCNK9 uninduced inactive
O=C([C@@H]1Cc2ccccc2CN1)N1CCN(Cc2ccccc2)CC1	none
O=C(O)c1cc2c(ccc3ccccc32)o1	none
Cc1cccc(NCc2nc(SCC(=O)Nc3ccccc3)n[nH]2)c1	none
N#Cc1nc(-c2ccccc2)oc1NCc1ccco1	none
C[C@]12CCC(O)CC1CCC1C2CC[C@]2(C)C(c3cc(C(F)(F)F)n[nH]3)CCC12 (some centres undefined)	KCNK9 inh -13 | KCNK9 inh conf 33% | Kir21 sel inactive | KCNK9 uninduced 63%
CN(CCCC(=O)NCCc1ccccc1)S(=O)(=O)c1ccc([N+](=O)[O-])cc1	none
Cc1cccc(NC(=O)C2C(c3ccccc3)C2(Cl)Cl)c1 (centres undefined)	none | KCNK9 inh conf inactive | Kir21 sel inactive | KCNK9 uninduced inactive
CC1=NNC(=O)/C1=C\c1cn(-c2ccccc2)nc1-c1cccs1	none | KCNK9 inh conf inactive | Kir21 sel inactive | KCNK9 uninduced inactive
COc1ccc(N2C(=O)C(Cl)=C(NCc3ccccc3)C2=O)cc1	none
Cc1cc(C)c(S(=O)(=O)c2ccc(C(C)(C)C)cc2)c(Cl)n1	none | KCNK9 inh conf inactive | Kir21 sel inactive | KCNK9 uninduced inactive
C=CC[n+]1c(-c2ccc(Cl)cc2Cl)csc1Nc1c(C)n(C)n(-c2ccccc2)c1=O	none | KCNK9 inh conf inactive | Kir21 sel inactive | KCNK9 uninduced inactive
CC(C)(C)c1cc(C(=O)N/N=C/c2cc3c(cc2Br)OCO3)n[nH]1	none
CCOC(=O)C1=C(COC(=O)Cc2ccc(Br)cc2)NC(=O)NC1C (centres undefined)	none
CC(OC(=O)C1CC(=O)N(Cc2ccco2)C1)C(=O)Nc1ccccc1[N+](=O)[O-] (centres undefined)	none (no result: KCNQ1 act, KCNK9 inh, Kir21 block, hERG rescue, KCNQ1 block)
COCCN(C(=S)Nc1cc(C)cc(C)c1)C(C)c1cccs1 (centres undefined)	none
Cc1ccc(-c2nnc(SCC(=O)N(C)C)nc2-c2ccc(C)cc2)cc1	none
CCn1cc(/C=N\NC(=O)c2ccc3c(c2)c(C)c(C)n3Cc2ccccc2)c(C)n1	KCNK9 inh -18.5 | KCNK9 inh conf 68.0% | Kir21 sel inactive | KCNK9 uninduced 27.0%
Cc1noc(C)c1CSCC(=O)N(C)CC(=O)Nc1ccc(Cl)c(C(F)(F)F)c1	KCNK9 inh -10 | KCNK9 inh conf 52% | Kir21 sel inactive | KCNK9 uninduced 24%
CC1=NOC(=O)/C1=C\c1ccc(-c2ccc(Cl)cc2Cl)o1	none | KCNK9 inh conf inactive | Kir21 sel inactive | KCNK9 uninduced inactive
CCCCn1c(N)c(N(CC(C)C)C(=O)C2CCN(S(=O)(=O)c3ccc(Cl)cc3)CC2)c(=O)[nH]c1=O	none
Cc1sc(NC(=O)C2CCCCC2)c(C#N)c1-c1ccccc1	none | KCNK9 inh conf inactive | Kir21 sel inactive | KCNK9 uninduced inactive
CCc1ccc(CN(C)CC(=O)Nc2ccc(S(=O)(=O)N3CCOCC3)cc2)cc1	none (no result: KCNQ1 act, KCNK9 inh, Kir21 block, hERG rescue, KCNQ1 block)
CC1=NOC(=O)/C1=C\c1ccc(-c2cc(Cl)ccc2Cl)o1	none | KCNK9 inh conf inactive | Kir21 sel inactive | KCNK9 uninduced inactive
COCCN1CCN(C(=O)C2CCC(=O)N(CCc3ccccc3)C2)CC1 (centres undefined)	none
